In publication PMC12095820 (Scientific Reports, 2025):

How the values were obtained:
[1] = system: GBM cell lines LN18 and U373; assay: Antiproliferative evaluation in 2D cell culture, summary over both GBM lines; type: cell-based, human; conditions: data not shown; crystals at 20 µM
Outline: (§1)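 LN-18 and U373 cells were grown in phenol-red-free DMEM with 5% FBS and amino acids at 37 °C, 5% CO2. Cells (1 x 10³ per well) adhered 24 h, then were exposed 48 h to 0–140 µM compound, with 0.1% DMSO as vehicle. MTT (2.5 mg/mL in phenol-red-free medium) was applied 1 h at 37 °C. Plates were read at 540 nm after DMSO solubilisation and normalised to vehicle. Statistics: one-way ANOVA with Tukey.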

[2] = Dissolution in culture medium during antiproliferative assay; type: physicochemical; conditions: 20 µM
[3] = system: glioblastoma stem cells (Gli4); assay: Neurospheres formation assay; type: cell-based, human; conditions: proliferation medium, 0, 1 and 10 µM, 4 days
Outline: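 Dissociated Gli4 cells (4000 per well) were plated in proliferation medium in round-bottom ultra-low-attachment wells pre-coated with poly-HEMA; a flat-bottom format was also run. Compound in DMSO was added to final 0, 1 and 10 µM. After 4 days, spheres were dissociated, and cells were mixed 1:1 with trypan blue and counted in a Neubauer chamber.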

LN-18 = assay: Antiproliferative MTT assay, 2D cell culture; type: cell-based; conditions: Homo sapiens, LN-18, 48 h, read-out: IC50 LN-18
Outline: as §1

U373 = assay: Antiproliferative MTT assay, 2D cell culture; type: cell-based; conditions: Homo sapiens, U373 MG, 48 h, read-out: IC50 U373
Outline: as §1

Forced stability test = type: physicochemical; conditions: for Percentage degradation, Thermal: 50 °C; for Percentage degradation, Thermal / Percentage degradation, Acid / Percentage degradation, Basic / Percentage degradation, Luminous: 24 h; for Percentage degradation, Oxidative: H2O2 3%, 1 h; for Percentage degradation, Acid: HCl 0.1 N; for Percentage degradation, Basic: NaOH 0.1 N; for Percentage degradation, Luminous: Sunlight
Outline: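 Compound stock (1 mL) was placed in a 5 mL volumetric flask for each stress. Acid and base arms used 1 mL of 0.1 N HCl or 0.1 N NaOH for 24 h, then were neutralised with the opposite reagent. Oxidative stress used 3.0% H2O2. For heat (50 °C oven, 24 h) and sunlight exposure (24 h), stock was diluted to volume in mobile phase in capped vials. Degradation was assessed chromatographically.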

BJ = assay: MTT assay on non-cancerous control cells; type: cell-based; conditions: Homo sapiens, 48 h, read-out: IC50 BJ
Outline: (§2)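 Non-tumour control cells were used: BJ fibroblasts in DMEM with 5% FBS, and MCF-10A in DMEM/F12 with 5% horse serum, insulin, EGF and hydrocortisone. Cells (1 x 10³ per well) adhered 24 h, then were treated 48 h with 0–140 µM compound in DMSO (0.1% vehicle control). MTT (2.5 mg/mL) was applied 1 h at 37 °C. Formazan was dissolved in DMSO, read at 540 nm and normalised to vehicle.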

MCF-10 A = assay: MTT assay on non-cancerous control cells; type: cell-based; conditions: Homo sapiens, 48 h, read-out: IC50 MCF-10 A
Outline: as §2

Gli4 cells [4] = assay: 3D antiproliferative assay on non-aligned nanofibers; type: cell-based, human; conditions: proliferation and differentiation mediums, 0.1, 1 and 10 µM, 4 days
Gli4 cells [5] = assay: MTT assay, Gli4 in differentiation medium, flat bottom plate; type: cell-based, human; conditions: flat bottom, 0, 1 and 10 µM, compared to G-15
Outline: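 Gli4 cells (4000 per well) were seeded in differentiation medium in flat-bottom wells treated with laminin/lysine. Compound was tested at 0, 1 and 10 µM. Viability was quantified by MTT 5 days after incubation and expressed as % viability. N=5.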

Gli4 cells [6] = assay: 3D anti-migratory assay on aligned nanofibers; type: cell-based, human; conditions: 10 µM, non-cytotoxic concentration

Percentage degradation, Thermal (Forced stability test) [%]	Percentage degradation, Oxidative (Forced stability test) [%]	Percentage degradation, Acid (Forced stability test) [%]	Percentage degradation, Basic (Forced stability test) [%]	Percentage degradation, Luminous (Forced stability test) [%]	Compound	IC50 in the cells assayed [1]	Ability to dissolve into medium culture [2]	Neurospheres formation [3]	IC50 (LN-18) [µM]	IC50 (U373) [µM]	IC50 (BJ) [µM]	IC50 (MCF-10 A) [µM]	Cell proliferation of Gli4 on non-aligned nanofibers (Gli4 cells [4])	Cell viability of the NS (Gli4 cells [5])	Reduction of migration of Gli4 cells on aligned NFS (Gli4 cells [6]) [%]
					Brc1cc2c(cc1[C@@H]1Nc3ccccc3[C@@H]3C=CC[C@@H]31)OCO2 [G15, reference compound]	not able to reach IC50 values	formed crystals	inhibit neurospheres formation							
					Cc1cc2c(C(C)C)c(O)c(O)c(C=O)c2c(O)c1-c1c(C)cc2c(C(C)C)c(O)c(O)c(C=O)c2c1O [Gossypol, reference compound]				25.3	33.8					
0.75	0.5	0.65	13.6	3.5	O=C(NS(=O)(=O)c1ccc(Cl)cc1)c1ccc2c(c1)[C@@H]1C=CC[C@@H]1[C@H](c1cc3c(cc1Br)OCO3)N2 [L-37, (3aS,4R,9bR)-4-(6-bromobenzo[d][1,3]dioxol-5-yl)-N-((4-chlorophenyl)sulfonyl)-3a,4,5,9b-tetrahydro-3 H-cyclopenta[c] quinoline-8-carboxamide]			inhibit neurospheres formation	40.7	39.8	110	23.9	trend to decrease cell proliferation	slightly decreased cell viability	
1.36	2.95	7.2	9.8	0.15	Cc1ccc(S(=O)(=O)NC(=O)c2ccc3c(c2)[C@@H]2C=CC[C@@H]2[C@H](c2cc4c(cc2Br)OCO4)N3)cc1 [L-06, (3aS,4R,9bR)-4-(6-bromobenzo[d][1,3]dioxol-5-yl)-N-tosyl-3a,4,5,9b-tetrahydro-3 H-cyclopenta[c] quinoline-8-carboxamide]			inhibit neurospheres formation	67.7	67.7	102	33.8	non-antiproliferative activity	slightly decreased cell viability	~50
